The text below walks through data of ChEMBL document CHEMBL4265926, “Synthesis and antibacterial activity evaluation of novel biaryloxazolidinone analogues containing a hydrazone moiety as promising antibacterial agents” (Eur J Med Chem, 2018).

The test system of series [1] is Enterococcus faecium. Description: Antibacterial activity against vancomycin-resistant Enterococcus faecium by broth liquid microdilution method. The series is classed as functional. An outline of the steps: (§1)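 Isolates were identified on an automated MicroScan WalkAway 96 system. Susceptibility was tested by broth microdilution following CLSI guidelines. MIC was taken as the lowest concentration giving complete inhibition of bacterial growth. S. aureus ATCC 29213 served as the control strain.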
Background: Dilution methods test growth across graded concentrations, often in twofold steps.

Series [2] deals with Staphylococcus aureus. Description: Antibacterial activity against methicillin-sensitive Staphylococcus aureus by broth liquid microdilution method. It counts as functional. The method in brief: as §1
Series [3] relates to Staphylococcus aureus. Nature of the series: Antibacterial activity against methicillin-resistant Staphylococcus aureus by broth liquid microdilution method. It counts as functional. The method in brief: as §1
In series [4] the test system is Enterococcus faecalis. Description: Antibacterial activity against linezolid-resistant Enterococcus faecalis by broth liquid microdilution method. The series is classed as functional. An outline of the steps:
as §1

The subject of series [5] is Staphylococcus aureus. Description: Antibacterial activity against Staphylococcus aureus ATCC 29213 by broth liquid microdilution method. It counts as functional. An outline of the steps: as §1
Series [6] addresses T1, MAO-A (amine oxidase [flavin-containing] A) (Homo sapiens, UniProt P21397).
T1 sequence (P21397 whole entry): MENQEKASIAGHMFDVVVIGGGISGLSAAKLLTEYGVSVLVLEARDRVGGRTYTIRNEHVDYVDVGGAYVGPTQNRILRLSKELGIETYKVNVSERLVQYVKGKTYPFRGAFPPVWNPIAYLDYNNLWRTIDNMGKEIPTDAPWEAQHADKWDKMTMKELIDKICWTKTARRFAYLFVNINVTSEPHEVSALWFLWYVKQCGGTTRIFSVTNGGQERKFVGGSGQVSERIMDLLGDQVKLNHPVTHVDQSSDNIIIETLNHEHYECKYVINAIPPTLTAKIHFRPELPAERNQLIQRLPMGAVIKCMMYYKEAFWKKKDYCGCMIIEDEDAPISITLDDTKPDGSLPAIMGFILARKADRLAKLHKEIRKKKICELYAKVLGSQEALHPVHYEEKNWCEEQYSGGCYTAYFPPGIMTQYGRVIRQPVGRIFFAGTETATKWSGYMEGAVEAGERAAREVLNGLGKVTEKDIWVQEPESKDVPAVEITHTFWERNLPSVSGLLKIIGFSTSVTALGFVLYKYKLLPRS
Description: Inhibition of recombinant human MAOA expressed in baculovirus infected Sf9 insect cells at 30 uM using luciferin derived substrate pretreated for 15 mins followed by substrate addition and measured after 60 mins by luminescence assay relative to control. As to conditions: probe luciferin derived substrate. An outline of the steps:
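Human recombinant MAO-A with MAO-Glo luminescent kit. Compounds in DMSO (final 1% DMSO) preincubated with enzyme 15 min at room temperature, then luciferin derivative substrate added and reacted 60 min at room temperature. Luciferase detection reagent added for 20 min before luminescence read. Buffer replacing enzyme served as 100% inhibition control and DMSO as no-inhibition control; percent inhibition calculated against both.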

Series [7] concerns Enterococcus faecium. Description: Antibacterial activity against vancomycin-resistant Enterococcus faecium clinical isolates by broth liquid microdilution method. It counts as functional. The method in brief:
as §1

Series [8] concerns Staphylococcus aureus. Description: Antibacterial activity against methicillin-resistant Staphylococcus aureus clinical isolates by broth liquid microdilution method. It counts as functional. The method in brief:
as §1

The subject of series [9] is Enterococcus faecalis. Description: Antibacterial activity against linezolid-resistant Enterococcus faecalis clinical isolates by broth liquid microdilution method. The series is classed as functional. The method in brief: as §1
The subject of series [10] is Staphylococcus aureus. Nature of the series: Antibacterial activity against methicillin-sensitive Staphylococcus aureus clinical isolates by broth liquid microdilution method. It counts as functional. An outline of the steps: as §1
A short description of series [11]: Half life in human liver microsomes at 1.5 uM in presence of NADPH by LC-MS analysis. It counts as ADME, microsome. The method in brief:
(§2)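 Human liver microsomes with 1.5 µM compound in a 0.75 mg/mL microsome mix were pre-warmed at 37 °C for 5 min. Reaction started with NADPH (6 mM stock). Samples were quenched with acetonitrile plus internal standard at 0, 5, 15, 30 and 45 min, then read by LC/MS, in duplicate. T1/2 = ln(2)/k from the log-linear slope; Clint derived from T1/2; % remaining read at 45 min.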
(Liver microsomes are vesicles of endoplasmic reticulum, rich in cytochrome P450 enzymes.)

Series [12] in a line: Intrinsic clearance in human liver microsomes at 1.5 uM pretreated for 5 mins followed by NADPH addition measured after 5 to 45 mins by LC-MS analysis. It counts as ADME, microsome. The conditions noted are these: read-out: CLH. The method in brief: as §2
A further series relates to HepG2. Description: Cytotoxicity against human HepG2 cells after 48 hrs by MTT assay. As to conditions: HepG2, 48 h. The series is classed as cell-based. An outline of the steps: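 HepG2 cells grown in RPMI1640 with 10% FBS; about 4×10⁴ cells per well seeded in MEM, incubated 24 h at 37 ℃ in 5% CO₂, then exposed to compounds at indicated final concentrations for 48 h. MTT added (final 0.5 mg/mL) for 4 h at 37 ℃, formazan dissolved in DMSO, absorbance read at 492 nm. Triplicate runs; IC50 as mean ± SD.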
(Tetrazolium dyes change colour on reduction, which living cells bring about.)

The nature of series [13]: Stability in human liver microsomes assessed as parent compound remaining at 1.5 uM pretreated for 5 mins followed by NADPH addition measured after 45 mins by LC-MS analysis. It counts as ADME, microsome. As to conditions: read-out: Stability. An outline of the steps:
as §2

Structures are written as SMILES. In brackets after ≈: the same amount, converted by molar mass.

For the compound `CC(=O)NC[C@H]1CN(c2ccc(-c3ccc(/C=N/N4CCOCC4)cc3)c(F)c2)C(=O)O1`, the MIC worked out at 0.5 µg/mL (≈ 1.14 µM) in the series with Enterococcus faecium [1]; 0.25 µg/mL (≈ 0.568 µM) against Staphylococcus aureus [2]; 0.25 µg/mL (≈ 0.568 µM) against Staphylococcus aureus [3]; 0.25 µg/mL (≈ 0.568 µM) in the series on Enterococcus faecalis [4]; 0.5 µg/mL (≈ 1.14 µM) with Staphylococcus aureus [5].
Turning to `CC(=O)NC[C@H]1CN(c2ccc(-c3ccc(/C=N/N4CCS(=O)(=O)CC4)cc3)c(F)c2)C(=O)O1`, the MIC in the series with Enterococcus faecium [1], in the series on Staphylococcus aureus [2], against Staphylococcus aureus [3], in the series with Enterococcus faecalis [4] and in the series on Staphylococcus aureus [5] was 0.25 µg/mL (≈ 0.512 µM) each time.
As for `CC(=O)NC[C@H]1CN(c2ccc(-c3ccc(/C=N/N4CCNCC4)cc3)c(F)c2)C(=O)O1`, the MIC is 0.25 µg/mL (≈ 0.569 µM) against Enterococcus faecium [1]; 0.0625 to 0.5 µg/mL (≈ 0.142 to 1.14 µM) in the series on Enterococcus faecium [7]; 0.0675 µg/mL (≈ 0.154 µM) against Staphylococcus aureus [2]; 0.0675 µg/mL (≈ 0.154 µM) with Staphylococcus aureus [3]; 0.25 µg/mL (≈ 0.569 µM) against Enterococcus faecalis [4]; 0.0625 to 0.25 µg/mL (≈ 0.142 to 0.569 µM) against Enterococcus faecalis [9]. For the same compound, the MIC against Staphylococcus aureus [10] was 0.0625 to 0.25 µg/mL (≈ 0.142 to 0.569 µM); in the series with Staphylococcus aureus [5] it was 0.0675 µg/mL (≈ 0.154 µM). Further, in series [6], the inhibition at 1 h, 30 µM is 84%. Moreover, the MIC50 in the series on Enterococcus faecium [7] was determined as 0.25 µg/mL (≈ 0.569 µM); with Staphylococcus aureus [8], 0.125 µg/mL (≈ 0.284 µM); against Enterococcus faecalis [9], 0.25 µg/mL (≈ 0.569 µM); in the series with Staphylococcus aureus [10], 0.125 µg/mL (≈ 0.284 µM). Further, the MIC90 against Enterococcus faecium [7] stood at 0.5 µg/mL (≈ 1.14 µM); with Staphylococcus aureus [8] it was 0.25 µg/mL (≈ 0.569 µM); with Enterococcus faecalis [9] it was 0.25 µg/mL (≈ 0.569 µM); in the series with Staphylococcus aureus [10], 0.25 µg/mL (≈ 0.569 µM).
`CC(=O)NC[C@H]1CN(c2ccc(-c3ccc(/C=N/N4CCN(C(=O)c5ccc(F)cc5)CC4)cc3)c(F)c2)C(=O)O1`: the minimal inhibitory concentration (MIC) in the series with Enterococcus faecium [1] is 0.125 µg/mL (≈ 0.223 µM); in the series with Enterococcus faecium [7] it was 0.0625 to 0.5 µg/mL (≈ 0.111 to 0.89 µM); in the series with Staphylococcus aureus [2], 0.125 µg/mL (≈ 0.223 µM); against Staphylococcus aureus [3] it was 0.125 µg/mL (≈ 0.223 µM); in the series on Enterococcus faecalis [4], 0.125 µg/mL (≈ 0.223 µM); against Enterococcus faecalis [9] it was 0.0625 to 0.25 µg/mL (≈ 0.111 to 0.445 µM). Further, the MIC with Staphylococcus aureus [10] was 0.0625 to 0.25 µg/mL (≈ 0.111 to 0.445 µM); in the series with Staphylococcus aureus [5], 0.125 µg/mL (≈ 0.223 µM). For the same compound, in [6], the inhibition at 1 h, 30 µM was 89%. In addition, the MIC50 against Enterococcus faecium [7] stood at 0.25 µg/mL (≈ 0.445 µM); against Staphylococcus aureus [8], 0.125 µg/mL (≈ 0.223 µM); against Enterococcus faecalis [9], 0.25 µg/mL (≈ 0.445 µM); in the series with Staphylococcus aureus [10], 0.25 µg/mL (≈ 0.445 µM). In addition, the MIC90 came to 0.5 µg/mL (≈ 0.89 µM) against Enterococcus faecium [7], 0.25 µg/mL (≈ 0.445 µM) against Staphylococcus aureus [8], 0.25 µg/mL (≈ 0.445 µM) against Enterococcus faecalis [9] and 0.25 µg/mL (≈ 0.445 µM) in the series on Staphylococcus aureus [10].
Regarding `CC(=O)NC[C@H]1CN(c2ccc(-c3ccc(/C=N/N4CCN(C(=O)CO)CC4)cc3)c(F)c2)C(=O)O1`, the MIC against Enterococcus faecium [1] was 0.0675 µg/mL (≈ 0.136 µM); against Enterococcus faecium [7], 0.0625 to 0.5 µg/mL (≈ 0.126 to 1 µM); in the series on Staphylococcus aureus [2], 0.0675 µg/mL (≈ 0.136 µM); in the series on Staphylococcus aureus [3], 0.0675 µg/mL (≈ 0.136 µM); in the series with Enterococcus faecalis [4], 0.0675 µg/mL (≈ 0.136 µM); against Enterococcus faecalis [9] it was 0.0625 to 0.125 µg/mL (≈ 0.126 to 0.251 µM). Also, the values for the MIC in the series on Staphylococcus aureus [10] and with Staphylococcus aureus [5] were 0.0625 to 0.125 µg/mL (≈ 0.126 to 0.251 µM) and 0.0675 µg/mL (≈ 0.136 µM), respectively. Moreover, in series [6], the inhibition at 1 h, 30 µM was 80%. Also, the half-life at 1.5 µM in series [11] turned out to be 11.1 h. Moreover, the MIC50 against Enterococcus faecium [7] turned out to be 0.125 µg/mL (≈ 0.251 µM); in the series with Staphylococcus aureus [8], 0.0625 µg/mL (≈ 0.126 µM); against Enterococcus faecalis [9] it was 0.125 µg/mL (≈ 0.251 µM); with Staphylococcus aureus [10], 0.0625 µg/mL (≈ 0.126 µM). Further, the MIC90 in the series with Enterococcus faecium [7] came out at 0.25 µg/mL (≈ 0.502 µM); in the series with Staphylococcus aureus [8], 0.125 µg/mL (≈ 0.251 µM); against Enterococcus faecalis [9] it was 0.25 µg/mL (≈ 0.502 µM); in the series with Staphylococcus aureus [10], 0.125 µg/mL (≈ 0.251 µM). The CLint scaled at 1.5 µM in series [12] came out at 2.62 mL/min/kg. Besides, in the series with HepG2, the IC50 is 4.66 µM. Besides, the remaining at 0.75 h, 1.5 µM in series [13] is 93.9%.

One may read the MIC as the least concentration at which growth counts as inhibited. The low end stands for a more susceptible organism, the high end for a less susceptible organism. A word on the inhibition: it is the drop in the measured response relative to a control, in per cent. For orientation: MIC50 means an inhibitory concentration at the 50% level, which refers to growth in some studies and to a panel of isolates in others. By MIC90 is commonly meant an inhibitory concentration at the 90% level, which refers to growth in some studies and to a panel of isolates in others. Low readings indicate greater potency, high ones weaker potency. The term half-life denotes the time in which the quantity being followed falls by half. Usually IC50 stands for the concentration needed to halve the response being measured. A low value points to greater potency in that assay.
